Measurements as given in ChEMBL document CHEMBL3797027, “Potent anti-proliferative actions of a non-diuretic glucosamine derivative of ethacrynic acid” (Bioorg Med Chem Lett, 2016).
Calls of active or inactive are those of the source. No cut-off for these calls is given here.

Experiments:
[1] = system: NCI-H1299; assay: Increase in cleaved PARP protein expression in p53 deficient human H1299 cells at 10 to 40 uM by Western blot method; format: functional, cell-based
Outline: (§1)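 H1299 (p53-null), HCT116 (p53 wild type) and MDA-MB-231 (p53 mutant) cells were treated, then lysates were immunoblotted for p53, p21, PUMA and PARP. β-Actin served as loading control.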

[2] = Cytotoxic activity against human H1299 cells assessed as inhibition of cell proliferation incubated for 72 hrs by MTT assay; format: functional, cell-based; conditions: NCI-H1299, 72 h
Outline: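 MTT cell survival assay. IC50 is the concentration that inhibits tumour cell proliferation by 50%, read from cell survival curves. Values are given as mean ± SD of three independent experiments.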

[3] = system: NCI-H1299; assay: Increase in PUMA protein expression in p53 deficient human H1299 cells at 10 to 40 uM by Western blot method; format: functional, cell-based; outline: as §1
[4] = system: MCF7; assay: Potency index, ratio of IC50 for ethacrynic acid to IC50 for test compound for cytotoxic activity against human MCF7 cells assessed as inhibition of cell proliferation incubated for 72 hrs by MTT assay; format: functional
[5] = system: HCT-116; assay: Increase in p21'cip1 protein expression in wild type p53 expressing human HCT116 cells at 10 to 40 uM by Western blot method; format: functional, cell-based; outline: as §1
[6] = Potency index, ratio of IC50 for ethacrynic acid to IC50 for test compound for cytotoxic activity against human H1299 cells assessed as inhibition of cell proliferation incubated for 72 hrs by MTT assay; format: functional
Outline: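 Index is the reference IC50 divided by the test IC50. Both IC50s were taken from MTT cell survival curves, each as mean ± SD of three independent experiments.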

Question: Which Activity [1] does the source give for `C=C(CC)C(=O)c1ccc(OCC(=O)N[C@@H]2[C@@H](O)[C@H](O)[C@@H](CO)O[C@H]2O)c(Cl)c1Cl` here?
Answer: Its Activity is “Active”.

Question: And the IC50 [2]?
Answer: Its IC50 is 11.5 µM.

Question: What about the Activity [3] of the same molecule?
Answer: The Activity was “Active”.

Question: What about the “Ratio IC50” value [4] of the same molecule?
Answer: The value was 3.

Question: What about the Activity [5] of the same molecule?
Answer: Its Activity is “Active”.

Question: What about the “Ratio IC50” value [6] of the same molecule?
Answer: Its value is 3.
